Experimental data collected from several papers.
Protocols differ between the studies behind these lines.
Target: Dual specificity tyrosine-phosphorylation-regulated kinase 2 (DYRK2, Homo sapiens, UniProt Q92630)
Residues used in one study (Q92630 1-601): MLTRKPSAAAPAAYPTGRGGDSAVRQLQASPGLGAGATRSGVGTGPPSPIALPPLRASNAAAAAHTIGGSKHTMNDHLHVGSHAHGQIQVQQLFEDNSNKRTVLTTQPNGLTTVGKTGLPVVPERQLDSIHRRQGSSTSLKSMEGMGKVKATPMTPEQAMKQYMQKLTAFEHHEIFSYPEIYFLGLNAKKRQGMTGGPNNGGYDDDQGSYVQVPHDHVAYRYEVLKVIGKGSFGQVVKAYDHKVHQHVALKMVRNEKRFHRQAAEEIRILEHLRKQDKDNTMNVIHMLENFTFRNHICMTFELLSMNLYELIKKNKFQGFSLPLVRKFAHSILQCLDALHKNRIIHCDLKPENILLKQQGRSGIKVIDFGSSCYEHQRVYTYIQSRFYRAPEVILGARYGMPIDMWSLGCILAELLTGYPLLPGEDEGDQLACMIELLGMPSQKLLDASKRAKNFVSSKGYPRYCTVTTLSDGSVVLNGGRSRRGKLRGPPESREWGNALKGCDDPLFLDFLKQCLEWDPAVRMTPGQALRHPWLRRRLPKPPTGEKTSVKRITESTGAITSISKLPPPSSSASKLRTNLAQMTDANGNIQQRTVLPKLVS

`O=C(NCCCC1CCCCC1)c1ccc(CNC(=O)c2cnn(-c3ccccc3)c2C(F)(F)F)cc1` has a remaining binding of 100% (cell-free assay, competition with immobilised ligand; 0.1 µM).
For `COc1cccc(CCNc2nc3cc(C(=O)O)ccc3c3cncnc23)c1`, the remaining activity was 59% (enzyme activity, inhibitor, radiometric; 1 µM).
With `FC(F)(F)Oc1cccc(-c2cnc3ccc(-c4ccncc4)nn23)c1` the activity vs control was 46% (enzyme activity, inhibitor, radiometric; 5 µM).
The remaining binding of `CCCCN(CCCC)C(=O)CN1C[C@@H](c2cc(OC)c3c(c2)OCO3)[C@H](C(=O)O)[C@H]1CC(C)(C)CCC` is reported as 82.9% (cell-free assay, competition with immobilised ligand; 1 µM).
The remaining activity of `O=C(O)c1ccc2c(c1)nc(Nc1ccc3ccccc3c1)c1ncncc12` is reported as 1% (enzyme activity, inhibitor, radiometric; 1 µM).
The remaining binding of `O=C(N1CCS(=O)(=O)CC1)N1C[C@H](c2ccc(OC(F)(F)F)cc2)C[C@H](c2nc(C3CC3)no2)C1` is reported as 100% (cell-free assay, competition with immobilised ligand; 1 µM).
The remaining signal of `N#CCCc1ccc2c(c1)-c1[nH]c3ccc([N+](=O)[O-])cc3c1CC(=O)N2` is reported as 46.8% (cell-free assay; 0.5 µM).
The remaining binding of `O=C(Nc1cccnn1)N1CC(C/C=C/c2cncc(Oc3ccc(C(F)(F)F)cn3)n2)C1` is reported as 81% (cell-free assay, competition with immobilised ligand; 1 µM).
`O=C(O)c1ccc2c(c1)nc(Nc1cccc(F)c1)c1ccncc12` has a remaining activity of 13% (enzyme activity, inhibitor, radiometric; 1 µM).
With `CNC(=O)c1cc(Oc2ccc(NC(=O)Nc3ccc(Cl)c(C(F)(F)F)c3)cc2)ccn1` the inhibition was -3% (enzyme activity, inhibitor; 0.3 µM).
The remaining activity of `O=C(O)c1ccc2c(c1)nc(Nc1ccc(F)c(Cl)c1)c1ncncc12` is reported as 41% (enzyme activity, inhibitor, radiometric; 1 µM).
`Cc1cc(NC(=O)c2cccc3cc(-c4cccc5[nH]nc(N)c45)ccc23)ccc1F` gave an activity vs control of 98% (enzyme activity, inhibitor; 0.1 µM).
The inhibition of `Cn1cncc1C1=CN(c2ncnc3[nH]cnc23)CCS1` is reported as 20.6% (enzyme activity, inhibitor, radiometric; 50 nM).
`Cc1c(C(=O)O)cc(-c2ccc(C3CCNCC3)cc2)c2ccc(-c3ccc(C(F)(F)F)cc3)cc12` has a remaining binding of 100% (binding, competition with immobilised ligand; 1 µM).
`O=C(O)c1ccc2c(c1)nc(Nc1ccc(Cl)cc1)c1ncncc12` has a remaining activity of 33% (enzyme activity, inhibitor, radiometric; 1 µM).
`Cc1cc(C)c(-n2ccn3nc(-c4cccnc4)cc23)cc1NC(=O)c1cc(C#N)cc(S(F)(F)(F)(F)F)c1` gave a remaining binding of 82.5% (cell-free assay, competition with immobilised ligand; 0.1 µM).
The inhibition of `Cc1ccc(Nc2nccc(N(C)c3ccc4c(C)n(C)nc4c3)n2)cc1S(N)(=O)=O` is reported as -3% (enzyme activity, inhibitor; 10 µM).
For `Cc1ccc(NC(=O)c2ccc(C)c(C(F)(F)F)c2)cc1C#Cc1nn(C2CCC(O)CC2)c2ncnc(N)c12` (stereo not shown), the remaining signal was 107% (cell-free assay; 10 µM).
`Cc1ccc(NC(=O)c2ccc(CN3CCN(C)CC3)cc2)cc1Nc1nc(-c2cccnc2)cs1` gave a remaining signal of 109% (cell-free assay; 0.5 µM).
The remaining activity of `O=C(O)c1ccc2c(c1)nc(NCc1ccccc1)c1ncncc12` is reported as 37% (enzyme activity, inhibitor, radiometric; 1 µM).
`CCCS(=O)(=O)Nc1ccc(F)c(C(=O)c2c[nH]c3ncc(-c4ccc(Cl)cc4)cc23)c1F` gave an inhibition of less than 10% (enzyme activity, inhibitor; 1 µM).
The remaining signal of `O=C1NC(=O)c2cc(Nc3ccc(F)cc3)c(Nc3ccc(F)cc3)cc21` is reported as 89.1% (cell-free assay; 0.5 µM).
The remaining binding of `CSc1cccnc1N1CCN(Cc2nc3ccccc3[nH]2)CC1` is reported as 81% (cell-free assay, competition with immobilised ligand; 1 µM).
The remaining activity of `O=C(O)c1ccc2c(c1)nc(NCc1ccccc1)c1ccncc12` is reported as 27% (enzyme activity, inhibitor, radiometric; 1 µM).
The remaining signal of `O=C1Nc2ccc(Cl)cc2C1=Cc1cc(Cl)c(O)c(Cl)c1` is reported as 94% (cell-free assay; 0.5 µM).
With `Cc1c[nH]c2nccc(Oc3c(F)cc(Nc4cc(Cl)nc(N)n4)cc3F)c12` the remaining binding was 100% (cell-free assay, competition with immobilised ligand; 0.1 µM).
The remaining activity of `N#Cc1cccc(Nc2nc3cc(C(=O)O)ccc3c3cncnc23)c1` is reported as 55% (enzyme activity, inhibitor, radiometric; 1 µM).
With `CCN(CC)CCNC(=O)c1c(C)[nH]c(/C=C2\C(=O)Nc3ccc(F)cc32)c1C` the inhibition was -5% (enzyme activity, inhibitor; 0.3 µM).
